Measured values reported in ChEMBL document CHEMBL1125535, “Benzothiazole hydroxy ureas as inhibitors of 5-lipoxygenase: use of the hydroxyurea moiety as a replacement for hydroxamic acid” (J Med Chem, 1992).

How the values were obtained:
[1] = biological target: T1, Polyunsaturated fatty acid 5-lipoxygenase (Homo sapiens, UniProt P09917); assay: In vitro inhibition of ionophore stimulated LTB4 release from human peripheral blood leukocytes.; format: functional
T1 sequence (P09917 whole entry): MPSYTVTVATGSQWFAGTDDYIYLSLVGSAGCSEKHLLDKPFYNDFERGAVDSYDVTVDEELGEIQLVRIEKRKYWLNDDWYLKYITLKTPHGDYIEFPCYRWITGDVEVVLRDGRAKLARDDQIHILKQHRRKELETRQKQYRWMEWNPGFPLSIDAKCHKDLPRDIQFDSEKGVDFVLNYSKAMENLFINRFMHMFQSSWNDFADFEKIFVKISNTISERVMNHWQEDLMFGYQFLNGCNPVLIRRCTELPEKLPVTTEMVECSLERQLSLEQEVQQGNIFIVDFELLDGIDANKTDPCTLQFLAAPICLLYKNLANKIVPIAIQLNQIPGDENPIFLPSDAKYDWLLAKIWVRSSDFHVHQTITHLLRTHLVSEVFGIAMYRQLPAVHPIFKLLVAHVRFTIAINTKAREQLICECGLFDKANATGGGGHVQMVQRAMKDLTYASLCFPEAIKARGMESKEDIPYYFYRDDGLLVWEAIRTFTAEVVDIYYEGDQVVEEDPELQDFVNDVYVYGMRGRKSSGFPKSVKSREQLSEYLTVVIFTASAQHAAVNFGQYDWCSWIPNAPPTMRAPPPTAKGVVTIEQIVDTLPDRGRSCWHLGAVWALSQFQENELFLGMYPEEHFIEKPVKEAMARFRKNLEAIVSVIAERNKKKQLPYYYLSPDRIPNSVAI
How it was run: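 Leukocytes from pooled human venous blood were isolated by plasmagel sedimentation and erythrocyte lysis, then set to 1×10^6 cells/mL in modified Eagle MEM. Cells were preincubated 5 min at 37 °C with DMSO vehicle or compound, then stimulated 5 min at 37 °C with A23187 (5 µL of 0.1 mM). Reaction stopped on ice with cold Ca-free PBS; supernatant LTB4 measured by [3H]RIA.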

[2] = system: Mus musculus; assay: In vivo 5-Lipoxygenase inhibitory activity by using mouse zymosan peritonitis model; inactive; format: functional, organism-based
How it was run: (§1)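 CD-1 mice (18–25 g) received compound orally in 0.5% methyl cellulose, then 3 mg zymosan-A in 0.5 mL 0.9% saline ip 1 h later. Samples were held on ice ≥30 min and spun at 28000g for 15 min at 4 °C. Supernatants were dried under nitrogen and stored at −70 °C. LTC4 measured by [3H]RIA on a 1:20 dilution.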

[3] = biological target: T1, Polyunsaturated fatty acid 5-lipoxygenase; assay: In vitro effective concentration required to inhibit ionophore stimulated-human peripheral blood leukocytes; inactive; format: functional
[4] = system: Mus musculus; assay: In vivo 5-Lipoxygenase inhibitory activity by using mouse zymosan peritonitis model; format: functional, organism-based; how it was run: as §1

Compound	EC50 [1]	EC50 [2]	EC50 [3]	EC50 [4]
CC(C)c1ccc2nc(SCCNC(=O)N(C)O)sc2c1	160 nM	Not Active	–	–
CN(O)C(=O)CCSc1nc2ccccc2s1	39 nM	–	–	–
O=C(NO)NCCSc1nc2cc(Cl)ccc2s1	24500 nM	Not Active	–	–
CN(O)C(=O)CSc1nc2ccccc2s1	70 nM	–	–	–
CC(C)N(O)C(=O)NCCCSc1nc2ccccc2s1	70 nM	Not Active	–	–
CNC(=O)NCCSc1nc2ccccc2s1	–	Not Active	Not Active	–
CNC(=O)CCSc1nc2ccccc2s1	–	–	Not Active	–
CN(O)C(=O)/C=C/Sc1nc2ccccc2s1	130 nM	–	–	–
CCOc1ccc2nc(SCCNC(=O)N(O)C(C)C)sc2c1	390 nM	Not Active	–	–
CON(C)C(=O)NCCSc1nc2ccccc2s1	–	Not Active	Not Active	–
CONC(=O)NCCSc1nc2ccccc2s1	–	Not Active	Not Active	–
CN(O)C(=O)NCSc1nc2ccccc2s1	1070 nM	–	–	65.9 mg/kg
CC(C)N(O)C(=O)NCCSc1nc2cc(Cl)ccc2s1	70 nM	Not Active	–	–
CN(O)C(=O)CCSc1nc2cc(Cl)ccc2s1	20 nM	–	–	–
CN(O)C(=O)NCCSc1nc2cccc(Cl)c2s1	530 nM	Not Active	–	–
CC(C)N(O)C(=O)NCCSc1nc2ccccc2s1	130 nM	Not Active	–	–
CN(O)C(=O)NCCSc1nc2cc(Cl)ccc2s1	20 nM	–	–	23.1 mg/kg
O=C(NO)NCCSc1nc2ccccc2s1	5200 nM	Not Active	–	–
CN(O)C(=O)NCCSc1nc2ccccc2s1	90 nM	–	–	41 mg/kg
CN(O)C(=O)NCCSc1nc2cc(C(F)(F)F)ccc2s1	3200 nM	Not Active	–	–
CCOc1ccc2nc(SCCNC(=O)N(C)O)sc2c1	110 nM	Not Active	–	–
CN(O)C(=O)NCCCSc1nc2ccccc2s1	45 nM	–	–	23 mg/kg
NC1=NN(c2cccc(C(F)(F)F)c2)CC1 [BW-755C]	–	–	–	8.5 mg/kg
COc1ccc(-n2nc(CCC(=O)N(C)O)cc2-c2ccc(Cl)cc2)cc1 [TEPOXALIN]	70 nM	–	–	44.5 mg/kg
CC(c1cc2ccccc2s1)N(O)C(N)=O (stereo not drawn) [ZILEUTON]	–	–	–	1.6 mg/kg
